Assay results from ChEMBL document CHEMBL1139576, “Synthesis and biological evaluation of benzothiazole derivatives as potent antitumor agents” (Bioorg Med Chem Lett, 2005).
≈ marks a conversion by molar mass, not a printed value.

The molecules below were run on Mus musculus (assay: In vivo percent inhibitory effect on tumor growth after 11 days against mouse Lewis lung carcinoma xenograft model (LLC) at the dose of 20 mg/kg/shot; (Schedule day=1)). Details: 264 h, read-out: TGI.
Assay type: functional
How it was run: (§1)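 Mouse Lewis lung carcinoma was inoculated subcutaneously into BDF1 female mice (n = 6) on day 0. Dosing was iv in 10% DMA/10% HCO60 (polyoxyethylene hydrogenated castor oil 60)/80% saline on the stated schedule. Tumor growth inhibition (%) was based on tumor volume at day 11, with significance by t test (p < 0.05).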

SMILES	inhibition in vivo at 20 mg/kg
O=C(Nc1ccc2nc(NC(=O)C3CC3)sc2c1)c1c(Cl)cccc1Cl	68%

Each molecule was assayed on Mus musculus (assay: In vivo percent inhibitory effect on tumor growth after 11 days against mouse Lewis lung carcinoma xenograft model (LLC) at the dose of 5 mg/kg/shot; (Schedule day=1,4,7)). Details: 264 h, read-out: TGI.
Assay type: functional
How it was run: as §1

SMILES	inhibition in vivo at 5 mg/kg
O=C(Nc1ccc2nc(NC(=O)C3CC3)sc2c1)c1c(Cl)cccc1Cl	63%

Each molecule was assayed on Mus musculus (assay: In vivo percent inhibitory effect on tumor growth after 11 days against mouse Lewis lung carcinoma xenograft model (LLC) at the dose of 40 mg/kg/shot; (Schedule day=1,4,7)). Details: 264 h, read-out: TGI.
Assay type: functional
How it was run: as §1

SMILES	inhibition in vivo at 40 mg/kg
O=C(Nc1ccc2nc(NC(=O)C3CCCCC3)sc2c1)c1c(Cl)cccc1Cl	35%
Cn1ncc([N+](=O)[O-])c1C(=O)Nc1ccc2nc(NC(=O)C3CCCCC3)sc2c1	15%

Species: Mus musculus
Assay: Half life time in plasma (concentration)
Assay type: functional, organism-based
Details: not given
How it was run: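 Plasma levels were measured in BDF1 female mice after iv administration at 10 mg/kg, with n = 2 and the mean concentration–time profile reported. The plasma half-life was derived from these profiles.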

SMILES	T1/2
O=C(Nc1ccc2nc(NC(=O)C3CCCCC3)sc2c1)c1c(Cl)cccc1Cl	1.1 h

These molecules were tested on WI-38 VA13 (assay: Cytotoxicity against tumorigenic cell line WI-38 VA-13 subline 2RA (VA-13);no cytotoxicity against parental cell line WI-38). Details: Homo sapiens.
Assay type: functional, cell-based

SMILES	EC50
O=C(Nc1ccc2nc(NC(=O)C3CCCCC3)sc2c1)c1ccccc1Cl	0.025 µg/mL (≈ 0.0604 µM)
O=C(Nc1ccc2nc(NC(=O)C3CCCCC3)sc2c1)c1c(Cl)cccc1Cl	0.015 µg/mL (≈ 0.0335 µM)
O=C(Nc1ccc2nc(NC(=O)C3CCC3)sc2c1)c1c(Cl)cccc1Cl	0.013 µg/mL (≈ 0.0309 µM)
COc1cccc(Nc2nc3ccc(NC(=O)c4c(Cl)cccc4Cl)cc3s2)c1	> 7.2 µg/mL
COc1ccc(Nc2nc3ccc(NC(=O)c4c(Cl)cccc4Cl)cc3s2)cc1	0.87 µg/mL (≈ 1.96 µM)
CC(=O)Nc1ccc2nc(NC(=O)C3CCCCC3)sc2c1	2.7 µg/mL (≈ 8.51 µM)
O=C(Nc1ccc2nc(NC(=O)C3CCCCC3)sc2c1)c1c(F)cccc1C(F)(F)F	0.032 µg/mL (≈ 0.0687 µM)
COC(=O)Nc1nc2ccc(NC(=O)c3c(Cl)cccc3Cl)cc2s1	0.0095 µg/mL (≈ 0.024 µM)
CCCCCCNC(=O)Nc1nc2ccc(NC(=O)c3c(Cl)cccc3Cl)cc2s1	0.29 µg/mL (≈ 0.623 µM)
O=C(NCCc1ccccc1)Nc1ccc2nc(NC(=O)C3CCCCC3)sc2c1	0.7 µg/mL (≈ 1.66 µM)
Cn1nccc1C(=O)Nc1ccc2nc(NC(=O)C3CCCCC3)sc2c1	0.58 µg/mL (≈ 1.51 µM)
O=C(Nc1ccc2nc(NC(=O)C3CCCCC3)sc2c1)c1ccc(Cl)cc1Cl	> 4 µg/mL
CC(=O)Nc1nc2ccc(NC(=O)c3c(Cl)cccc3Cl)cc2s1	0.6 µg/mL (≈ 1.58 µM)
CCCC(C)C(=O)Nc1ccc2nc(NC(=O)C3CCCCC3)sc2c1 (stereo not drawn)	0.14 µg/mL (≈ 0.375 µM)
CCCCNC(=O)Nc1nc2ccc(NC(=O)c3c(Cl)cccc3Cl)cc2s1	0.028 µg/mL (≈ 0.064 µM)
CCCOC(=O)Nc1nc2ccc(NC(=O)c3c(Cl)cccc3Cl)cc2s1	0.0025 µg/mL (≈ 0.00589 µM)
O=C(Nc1nc2ccc(NC(=O)c3c(Cl)cccc3Cl)cc2s1)Oc1ccccc1	1.1 µg/mL (≈ 2.4 µM)
Cc1cccc(C)c1NC(=O)Nc1ccc2nc(NC(=O)C3CCCCC3)sc2c1	0.56 µg/mL (≈ 1.33 µM)
Cc1[nH][n+](C)c(C)c1C(=O)Nc1ccc2nc(NC(=O)C3CCCCC3)sc2c1	0.012 µg/mL
O=C(Nc1ccc2nc(NC(=O)C3CCCCC3)sc2c1)c1cccc(F)c1	0.64 µg/mL (≈ 1.61 µM)
CC(C)COC(=O)Nc1nc2ccc(NC(=O)c3c(Cl)cccc3Cl)cc2s1	0.0035 µg/mL (≈ 0.00798 µM)

SMILES	EC50
Cc1ccc(C(=O)Nc2ccc3nc(NC(=O)C4CCCCC4)sc3c2)cc1	5.1 µg/mL (≈ 13 µM)
NCCC(=O)Nc1nc2ccc(NC(=O)c3c(Cl)cccc3Cl)cc2s1	5.3 µg/mL (≈ 12.9 µM)
CC(C)COC(=O)Nc1ccc2nc(NC(=O)C3CCCCC3)sc2c1	0.72 µg/mL (≈ 1.92 µM)
CCCCOc1ccc(S(=O)(=O)Nc2ccc3nc(NC(=O)C4CCCCC4)sc3c2)cc1	0.75 µg/mL (≈ 1.54 µM)
O=C(Nc1nc2ccc(N/C(S)=N/c3ccccc3OC(F)(F)F)cc2s1)C1CCCCC1	2.3 µg/mL (≈ 4.65 µM)
CCOC(=O)Nc1nc2ccc(NC(=O)c3c(Cl)cccc3Cl)cc2s1	0.0026 µg/mL (≈ 0.00634 µM)
Cc1cc(C(=O)Nc2ccc3nc(NC(=O)C4CCCCC4)sc3c2)n(C)n1	0.12 µg/mL (≈ 0.302 µM)
Cc1cc(C(=O)Nc2ccc3nc(NC(=O)C4CCCCC4)sc3c2)c(C)n1C	> 6.2 µg/mL
CC(C)OC(=O)Nc1nc2ccc(NC(=O)c3c(Cl)cccc3Cl)cc2s1	0.0026 µg/mL (≈ 0.00613 µM)
O=C(O)CCC(=O)Nc1nc2ccc(NC(=O)c3c(Cl)cccc3Cl)cc2s1	> 6.6 µg/mL
N#Cc1ccc(C(=O)Nc2ccc3nc(NC(=O)C4CCCCC4)sc3c2)cc1	3.3 µg/mL (≈ 8.16 µM)
O=C(Nc1ccc2nc(NC(=O)C3CCCCC3)sc2c1)c1cccc(Oc2ccccc2)c1	> 4 µg/mL
O=C(Nc1ccc2nc(NC(=O)C3CC3)sc2c1)c1c(Cl)cccc1Cl	0.013 µg/mL (≈ 0.032 µM)
O=C(NCc1ccccc1)Nc1nc2ccc(NC(=O)c3c(Cl)cccc3Cl)cc2s1	0.15 µg/mL (≈ 0.318 µM)
Cc1coc(C)c1C(=O)Nc1ccc2nc(NC(=O)C3CCCCC3)sc2c1	2.7 µg/mL (≈ 6.79 µM)
N#Cc1cccc(C(=O)Nc2ccc3nc(NC(=O)C4CCCCC4)sc3c2)c1	0.52 µg/mL (≈ 1.29 µM)
O=C(Nc1ccc2nc(NCC3CCCCC3)sc2c1)c1c(Cl)cccc1Cl	4.3 µg/mL (≈ 9.9 µM)
CC(C)NC(=O)Nc1nc2ccc(NC(=O)c3c(Cl)cccc3Cl)cc2s1	0.03 µg/mL (≈ 0.0709 µM)
O=C(Nc1ccc2nc(NC(=O)C3CCCCC3)sc2c1)c1ccccc1F	0.14 µg/mL (≈ 0.352 µM)
O=C(Nc1ccc2nc(NC(=O)C3CCCCC3)sc2c1)c1ccccc1C(F)(F)F	0.024 µg/mL (≈ 0.0536 µM)
Cn1ncc([N+](=O)[O-])c1C(=O)Nc1ccc2nc(NC(=O)C3CCCCC3)sc2c1	0.026 µg/mL (≈ 0.0607 µM)

SMILES	EC50
C=CCOC(=O)Nc1ccc2nc(NC(=O)C3CCCCC3)sc2c1	0.58 µg/mL (≈ 1.61 µM)
CCOC(=O)Nc1nc2cc(NC(=O)c3c(Cl)cccc3Cl)ccc2s1	2.5 µg/mL (≈ 6.09 µM)
Cc1ccccc1C(=O)Nc1ccc2nc(NC(=O)C3CCCCC3)sc2c1	0.085 µg/mL (≈ 0.216 µM)
CC(C)CC(=O)Nc1nc2ccc(NC(=O)c3c(Cl)cccc3Cl)cc2s1	0.012 µg/mL (≈ 0.0284 µM)
Cc1nc(C)c(C(=O)Nc2ccc3nc(NC(=O)C4CCCCC4)sc3c2)s1	0.39 µg/mL (≈ 0.941 µM)
CCCCCNc1nc2ccc(NC(=O)c3c(Cl)cccc3Cl)cc2s1	0.27 µg/mL (≈ 0.661 µM)
CCCCCCCC(=O)Nc1nc2ccc(NC(=O)c3c(Cl)cccc3Cl)cc2s1	0.18 µg/mL (≈ 0.388 µM)
O=C(Nc1nc2ccc(NC(=S)Nc3ccc4c(c3)OCCO4)cc2s1)C1CCCCC1	1.6 µg/mL (≈ 3.41 µM)
COc1ccc(C(=O)Nc2ccc3nc(NC(=O)C4CCCCC4)sc3c2)cc1	4.9 µg/mL (≈ 12 µM)
Cc1ccc(F)cc1S(=O)(=O)Nc1ccc2nc(NC(=O)C3CCCCC3)sc2c1	0.7 µg/mL (≈ 1.56 µM)
O=C(Nc1ccc2nc(NC(=O)C3CCCCC3)sc2c1)c1ccccc1Oc1ccccc1	0.1 µg/mL (≈ 0.212 µM)
O=C(Nc1ccc2nc(NC(=O)C3CCCCC3)sc2c1)c1ccc(Br)cc1	> 4 µg/mL
CCCC(=O)Nc1nc2ccc(NC(=O)c3c(Cl)cccc3Cl)cc2s1	0.01 µg/mL (≈ 0.0245 µM)
CC(C)(C)OC(=O)Nc1nc2ccc(NC(=O)c3c(Cl)cccc3Cl)cc2s1	0.027 µg/mL (≈ 0.0616 µM)
COCCOC(=O)Nc1nc2ccc(NC(=O)c3c(Cl)cccc3Cl)cc2s1	0.011 µg/mL (≈ 0.025 µM)
CCNC(=O)Nc1nc2ccc(NC(=O)c3c(Cl)cccc3Cl)cc2s1	0.032 µg/mL (≈ 0.0782 µM)
O=C(Nc1ccc2nc(NC(=O)C3CCCCC3)sc2c1)c1cccnc1Cl	0.075 µg/mL (≈ 0.181 µM)
COc1ccccc1Nc1nc2ccc(NC(=O)c3c(Cl)cccc3Cl)cc2s1	> 7.2 µg/mL
CCC(C)(C)C(=O)Nc1ccc2nc(NC(=O)C3CCCCC3)sc2c1	1 µg/mL (≈ 2.68 µM)
O=C(Nc1nc2ccc(NC(=O)C3CCCO3)cc2s1)C1CCCCC1 (stereo not drawn)	1.3 µg/mL (≈ 3.48 µM)

Each molecule was assayed on Mus musculus (assay: Half life time in plasma at a single iv dose of 10 mg/kg). Details: not given.

SMILES	T1/2
O=C(Nc1ccc2nc(NC(=O)C3CC3)sc2c1)c1c(Cl)cccc1Cl	3.29 h
